In brackets after ≈: the same amount, converted by molar mass.
Key:
Pseudomonas aeruginosa [1] = assay: Antimicrobial activity against Pseudomonas aeruginosa PAO1 harboring deltaampD::lox deltaampDh2::lox deltaampDh3::lox deltanagZ::Gm after 18 hrs by Etest; type: functional; conditions: PAO1, 18 h
In short: (§1)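 Etest strips on Mueller-Hinton agar plates, run per the manufacturer's recommendations; MICs determined in triplicate.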

Pseudomonas aeruginosa [2] = assay: Antimicrobial activity against nagZ gene-deficient Pseudomonas aeruginosa PAO1 after 18 hrs by Etest; type: functional; conditions: PAO1, 18 h
In short: (§2)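 Strains are P. aeruginosa PAO1 and its insertional nagZ-inactivated derivative. MICs were read from Etest strips on Mueller-Hinton agar, following the manufacturer's recommendations. Each determination was done in triplicate.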

Pseudomonas aeruginosa [3] = assay: Antimicrobial activity against Pseudomonas aeruginosa PAO1 harboring deltaampD::lox deltaampDh2::lox delta ampDh3::lox after 18 hrs by Etest; type: functional; conditions: PAO1, 18 h; in short: as §1
Pseudomonas aeruginosa [4] = assay: Antimicrobial activity against Pseudomonas aeruginosa PAO1 after 18 hrs by Etest; type: functional; conditions: PAO1, 18 h; in short: as §2
Pseudomonas aeruginosa [5] = assay: Ratio of MIC for Pseudomonas aeruginosa PAO1 harboring deltaampD::lox deltaampDh2::lox deltaampDh3::lox to MIC for Pseudomonas aeruginosa PAO1 harboring deltaampD::lox deltaampDh2::lox deltaampDh3::lox deltanagZ::Gm
Beta-hexosaminidase = Beta-hexosaminidase (Pseudomonas aeruginosa (strain ATCC 15692 / PAO1 / 1C / PRS 101 / LMG12228), UniProt Q9HZK0); assay: Inhibition of Pseudomonas aeruginosa PAO1 nagZ gene after 1.5 hrs by fluorescence spectrophotometry
Chain of Beta-hexosaminidase (Q9HZK0 whole entry): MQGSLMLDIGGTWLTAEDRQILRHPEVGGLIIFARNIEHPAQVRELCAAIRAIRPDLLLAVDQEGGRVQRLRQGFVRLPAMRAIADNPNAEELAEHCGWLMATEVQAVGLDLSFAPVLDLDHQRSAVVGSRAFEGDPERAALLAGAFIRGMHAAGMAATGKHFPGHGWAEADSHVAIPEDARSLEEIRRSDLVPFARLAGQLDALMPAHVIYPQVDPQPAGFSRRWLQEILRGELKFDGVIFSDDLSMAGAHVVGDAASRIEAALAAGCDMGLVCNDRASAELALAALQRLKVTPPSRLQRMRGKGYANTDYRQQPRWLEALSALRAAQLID
In short: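 Cultures in Mueller-Hinton broth were grown at 37°C to OD600 ~0.5, diluted to 0.25 and grown 1.5 h more. Cells were PBS-washed and sonicated. Lysate protein (15 μg) was incubated with 2 mM 4-MUGlcNAc in PBS pH 7.4 at 37°C for 1–8 h, then quenched with glycine-NaOH pH 10.7. 4-MU fluorescence was read at ex 360/em 450 nm, in triplicate, with heat-denatured lysate controls.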

Pseudomonas aeruginosa [6] = assay: Antimicrobial activity against ampDh2 gene-deficient Pseudomonas aeruginosa PAO1 after 18 hrs by broth microdilution method in presence of 0.5 mM nagZ inhibitor EtBuPUG; type: functional; conditions: PAO1, 18 h
In short: (§3)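 Wells are then inoculated with 100 μl culture and incubated 18 h at 37°C. The MIC is the lowest concentration with no growth. Triplicate determinations.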

Pseudomonas aeruginosa [7] = assay: Antimicrobial activity against ampDh3 gene-deficient Pseudomonas aeruginosa PAO1 after 18 hrs by broth microdilution method in presence; type: functional; conditions: PAO1, 18 h; in short: as §3
Pseudomonas aeruginosa [8] = assay: Antimicrobial activity against ampDh3 gene-deficient Pseudomonas aeruginosa PAO1 after 18 hrs by broth microdilution method in presence of 0.5 mM nagZ inhibitor EtBuPUG; type: functional; conditions: PAO1, 18 h; in short: as §3
Pseudomonas aeruginosa [9] = assay: Antimicrobial activity against ampDDh2 gene-deficient Pseudomonas aeruginosa PAO1 after 18 hrs by broth microdilution method in presence; type: functional; conditions: PAO1, 18 h; in short: as §3
Pseudomonas aeruginosa [10] = assay: Antimicrobial activity against ampDDh2 gene-deficient Pseudomonas aeruginosa PAO1 after 18 hrs by broth microdilution method in presence of 0.5 mM nagZ inhibitor EtBuPUG; type: functional; conditions: PAO1, 18 h; in short: as §3
Pseudomonas aeruginosa [11] = assay: Antimicrobial activity against ampDDh3 gene-deficient Pseudomonas aeruginosa PAO1 after 18 hrs by broth microdilution method in presence; type: functional; conditions: PAO1, 18 h; in short: as §3
Pseudomonas aeruginosa [12] = assay: Antimicrobial activity against ampDDh3 gene-deficient Pseudomonas aeruginosa PAO1 after 18 hrs by broth microdilution method in presence of 0.5 mM nagZ inhibitor EtBuPUG; type: functional; conditions: PAO1, 18 h; in short: as §3
Pseudomonas aeruginosa [13] = assay: Antimicrobial activity against ampDh2 and ampDh3 gene-deficient Pseudomonas aeruginosa PAO1 after 18 hrs by broth microdilution method; type: functional; conditions: PAO1, 18 h; in short: as §3
Pseudomonas aeruginosa [14] = assay: Antimicrobial activity against ampDh2 and ampDh3 gene-deficient Pseudomonas aeruginosa PAO1 after 18 hrs by broth microdilution method in presence of 0.5 mM nagZ inhibitor EtBuPUG; type: functional; conditions: PAO1, 18 h; in short: as §3
Pseudomonas aeruginosa [15] = assay: Antimicrobial activity against ampDDh2 and ampDh3 gene-deficient Pseudomonas aeruginosa PAO1 after 18 hrs by broth microdilution method in presence of 0.5 mM nagZ inhibitor EtBuPUG; type: functional; conditions: PAO1, 18 h; in short: as §3
Pseudomonas aeruginosa [16] = assay: Antimicrobial activity against Pseudomonas aeruginosa PAO1 after 18 hrs by using 30 ug/disk by agar diffusion method in presence of 0.5 mM nagZ inhibitor EtBuPUG; type: functional
In short: (§4)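 Cultures grown in Mueller-Hinton broth at 37°C to OD600 ~0.5, pelleted, resuspended in 2 ml broth and streaked on Mueller-Hinton agar. […] Inhibition zone diameter measured after overnight incubation at 37°C. Triplicate determinations.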

Pseudomonas aeruginosa [17] = assay: Antimicrobial activity against ampDh2 gene-deficient Pseudomonas aeruginosa PAO1 using 30 ug/disk by agar diffusion method in presence of 0.5 mM nagZ inhibitor EtBuPUG; type: functional; in short: as §4
Pseudomonas aeruginosa [18] = assay: Antimicrobial activity against ampDDh2 and ampDh3 gene-deficient Pseudomonas aeruginosa PAO1 after 18 hrs using […] by agar diffusion method; type: functional; in short: as §4
Pseudomonas aeruginosa [19] = assay: Antimicrobial activity against Pseudomonas aeruginosa PAO1 harboring deltaampD::lox deltaampDh2::lox delta ampDh3::lox and plasmid pUCP27 after 18 hrs by Etest; type: functional; conditions: PAO1, 18 h
In short: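 Etest strips on Mueller-Hinton agar supplemented with 75 μg/ml tetracycline to maintain the vector or complementation plasmid, run per the manufacturer's recommendations; triplicate determinations.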

Pseudomonas aeruginosa [20] = assay: Antimicrobial activity against nagZ gene-deficient Pseudomonas aeruginosa PAO1 after 18 hrs by broth microdilution method; type: functional; conditions: PAO1, 18 h
In short: (§5)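 CLSI broth microdilution in cation-adjusted Mueller-Hinton medium with serial β-lactam dilutions. Each well holds 200 μl broth inoculated with ~10⁴ cells from starter cultures at OD600 ~0.5. Plates shaken at 37°C for 18 h. The MIC is read as the lowest antibiotic concentration showing no growth. Triplicate determinations.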

Pseudomonas aeruginosa [21] = assay: Antimicrobial activity against Pseudomonas aeruginosa PAO1 after 18 hrs by broth microdilution method; type: functional; conditions: PAO1, 18 h; in short: as §5
Pseudomonas aeruginosa [22] = assay: Antimicrobial activity against Pseudomonas aeruginosa PAO1 after 18 hrs by broth microdilution method in presence of 0.5 mM nagZ inhibitor EtBuPUG; type: functional; conditions: PAO1, 18 h; in short: as §3
Pseudomonas aeruginosa [23] = assay: Antimicrobial activity against ampD gene-deficient Pseudomonas aeruginosa PAO1 after 18 hrs by broth microdilution method in presence of 0.5 mM nagZ inhibitor EtBuPUG; type: functional; conditions: PAO1, 18 h; in short: as §3
Pseudomonas aeruginosa [24] = assay: Antimicrobial activity against ampD gene-deficient Pseudomonas aeruginosa PAO1 after 18 hrs by broth microdilution method in absence of EtBuPUG; conditions: PAO1, 18 h
Pseudomonas aeruginosa [25] = assay: Antimicrobial activity against ampDh2 gene-deficient Pseudomonas aeruginosa PAO1 after 18 hrs by broth microdilution method in absence of EtBuPUG; conditions: PAO1, 18 h
Pseudomonas aeruginosa [26] = assay: Antimicrobial activity against nagZ gene-deficient Pseudomonas aeruginosa PAO1 harboring plasmid pUCP27 after 18 hrs by broth microdilution method; type: functional; conditions: PAO1, 18 h
Pseudomonas aeruginosa [27] = assay: Antimicrobial activity against nagZ gene-deficient Pseudomonas aeruginosa PAO1 harboring wild type nagZ gene after 18 hrs by broth microdilution method; type: functional; conditions: PAO1, 18 h
[28] = molecular target: Beta-lactamase (Pseudomonas aeruginosa (strain ATCC 15692 / PAO1 / 1C / PRS 101 / LMG12228)) (UniProt P24735); assay: Activity of beta-lactamase AmpC in Pseudomonas aeruginosa PAO1 harboring deltaampD::lox deltaampDh2::lox deltaampDh3::lox deltanagZ::Gm assessed as nitrocefin hydrolysis after 3 hrs by spectrophotometric analysis
Chain of Beta-lactamase (Pseudomonas aeruginosa (strain ATCC 15692 / PAO1 / 1C / PRS 101 / LMG12228)) (P24735 27-397 limits assumed): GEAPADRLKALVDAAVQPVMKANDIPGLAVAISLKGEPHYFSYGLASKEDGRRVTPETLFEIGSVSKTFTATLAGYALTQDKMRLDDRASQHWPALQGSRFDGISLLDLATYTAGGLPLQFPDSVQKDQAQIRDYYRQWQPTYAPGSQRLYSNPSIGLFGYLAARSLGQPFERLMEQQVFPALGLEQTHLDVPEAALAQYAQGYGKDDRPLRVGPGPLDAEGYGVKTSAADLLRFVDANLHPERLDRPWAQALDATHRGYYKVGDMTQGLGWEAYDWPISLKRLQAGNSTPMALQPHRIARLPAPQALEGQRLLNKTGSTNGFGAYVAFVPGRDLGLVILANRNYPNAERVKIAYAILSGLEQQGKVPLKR
In short: (§6)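 Strains grown in Mueller-Hinton broth at 37°C to OD600 ~0.5, then cultured 3 h at 37°C with 50 μg/ml cefoxitin (induced) or without. Crude sonic lysates assayed in triplicate at 37°C by continuous assay: nitrocefin (initial 100 μM) hydrolysis followed at 485 nm for 5 min. Specific activity expressed as nmol nitrocefin hydrolyzed/min/mg protein.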

[29] = molecular target: Beta-lactamase (Pseudomonas aeruginosa (strain ATCC 15692 / PAO1 / 1C / PRS 101 / LMG12228)) (UniProt P24735); assay: Activity of beta-lactamase AmpC in Pseudomonas aeruginosa PAO1 harboring deltaampD::lox deltaampDh2::lox deltaampDh3::lox assessed as nitrocefin hydrolysis after 3 hrs by spectrophotometric analysis; in short: as §6
[30] = molecular target: Beta-lactamase (Pseudomonas aeruginosa (strain ATCC 15692 / PAO1 / 1C / PRS 101 / LMG12228)) (UniProt P24735); assay: Activity of beta-lactamase AmpC in Pseudomonas aeruginosa nagZ gene-deficient PAO1 assessed as nitrocefin hydrolysis after 3 hrs by spectrophotometric analysis; in short: as §6
[31] = molecular target: Beta-lactamase (Pseudomonas aeruginosa (strain ATCC 15692 / PAO1 / 1C / PRS 101 / LMG12228)) (UniProt P24735); assay: Activity of beta-lactamase AmpC in Pseudomonas aeruginosa PAO1 assessed as nitrocefin hydrolysis after 3 hrs by spectrophotometric analysis; in short: as §6
Pseudomonas aeruginosa [32] = assay: Antimicrobial activity against Pseudomonas aeruginosa PAO1 harboring deltaampD::lox deltaampDh2::lox deltaampDh3::lox after 18 hrs by broth microdilution method; type: functional; conditions: PAO1, 18 h; in short: as §5
Pseudomonas aeruginosa [33] = assay: Antimicrobial activity against Pseudomonas aeruginosa PAO1 harboring deltaampD::lox deltaampDh2::lox delta ampDh3::lox after 18 hrs by broth microdilution method; type: functional; conditions: PAO1, 18 h; in short: as §5

## CO/N=C(\C(=O)N[C@@H]1C(=O)N2C(C(=O)[O-])=C(C[N+]3(C)CCCC3)CS[C@H]12)c1csc(N)n1
Pseudomonas aeruginosa [1]
  MIC: 3 µg/mL (≈ 6.24 µM)
Pseudomonas aeruginosa [2]
  MIC: 0.38 µg/mL (≈ 0.791 µM)
Pseudomonas aeruginosa [3]
  MIC: 12 µg/mL (≈ 25 µM)
Pseudomonas aeruginosa [4]
  MIC: 0.5 µg/mL (≈ 1.04 µM)
Pseudomonas aeruginosa [5]
  Ratio: 4

## CCC(CC)C(=O)N[C@H]1/C(=N/OC(=O)Nc2ccccc2)O[C@H](CO)[C@@H](O)[C@@H]1O
Beta-hexosaminidase
  Ki: 3.5 µM

## C[C@H]1[C@H](NC(=O)/C(=N\OC(C)(C)C(=O)O)c2csc(N)n2)C(=O)N1S(=O)(=O)O [AZTREONAM]
Pseudomonas aeruginosa [6]
  MIC: 0.25 µg/mL
Pseudomonas aeruginosa [7]
  MIC: 1.5 µg/mL (≈ 3.44 µM)
Pseudomonas aeruginosa [8]
  MIC: 0.75 µg/mL
Pseudomonas aeruginosa [9]
  MIC: 16 µg/mL (≈ 36.7 µM)
Pseudomonas aeruginosa [10]
  MIC: 8 µg/mL
Pseudomonas aeruginosa [11]
  MIC: 16 µg/mL (≈ 36.7 µM)
Pseudomonas aeruginosa [12]
  MIC: 8 µg/mL
Pseudomonas aeruginosa [13]
  MIC: 0.5 µg/mL (≈ 1.15 µM)
Pseudomonas aeruginosa [14]
  MIC: 0.25 µg/mL
Pseudomonas aeruginosa [15]
  MIC: 12 µg/mL
Pseudomonas aeruginosa [16]
  inhibition zone (IZ): 15.1 mm
Pseudomonas aeruginosa [17]
  inhibition zone (IZ): 14 mm
Pseudomonas aeruginosa [18]
  inhibition zone (IZ): 10.7 mm
Pseudomonas aeruginosa [19]
  MIC: 6 µg/mL (≈ 13.8 µM)
Pseudomonas aeruginosa [1]
  MIC: 4 µg/mL (≈ 9.19 µM)
Pseudomonas aeruginosa [20]
  MIC: 0.25 µg/mL (≈ 0.574 µM)
Pseudomonas aeruginosa [21]
  MIC: 1 µg/mL (≈ 2.3 µM)
Pseudomonas aeruginosa [22]
  MIC: 0.25 µg/mL
Pseudomonas aeruginosa [23]
  MIC: 3 µg/mL
Pseudomonas aeruginosa [24]
  MIC: 6 µg/mL (≈ 13.8 µM)
Pseudomonas aeruginosa [25]
  MIC: 1 µg/mL (≈ 2.3 µM)

## CO[C@@]1(NC(=O)Cc2cccs2)C(=O)N2C(C(=O)O)=C(COC(N)=O)CS[C@@H]21 [CEFOXITIN]
Pseudomonas aeruginosa [26]
  MIC: 600 µg/mL (≈ 1400 µM)
Pseudomonas aeruginosa [27]
  MIC: 1200 µg/mL (≈ 2810 µM)
[28]
  Activity: 1020 nmol
[29]
  Activity: 3940 nmol
[30]
  Activity: 95 nmol
[31]
  Activity: 230 nmol
Pseudomonas aeruginosa [32]
  MIC: 3200 µg/mL (≈ 7490 µM)
Pseudomonas aeruginosa [20]
  MIC: 800 µg/mL (≈ 1870 µM)
Pseudomonas aeruginosa [33]
  MIC: 3200 µg/mL (≈ 7490 µM)
Pseudomonas aeruginosa [21]
  MIC: 1600 µg/mL (≈ 3740 µM)

— ChEMBL document CHEMBL1649427, “Inactivation of the glycoside hydrolase NagZ attenuates antipseudomonal beta-lactam resistance in Pseudomonas aeruginosa” (Antimicrob Agents Chemother, 2009)
